Test results as given in ChEMBL document CHEMBL1122043, “A new class of nitrosoureas. 4. Synthesis and antitumor activity of disaccharide derivatives of 3,3-disubstituted 1-(2-chloroethyl)-1-nitrosoureas” (J Med Chem, 1982).

Key:
[1] = Therapeutic index value for anti-L1210 activity.; settings: mouse; for selectivity ratio: read-out: TI
Summary of the method: (§1)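 Mice were male BDF1 inoculated ip with 10^5 L1210 cells. Ip treatment began 24 h later. Therapeutic ratio = OD/ILS30. ILS30 is the daily dose giving a 30% increase in life-span over control. OD is the daily dose giving the maximum increase in life-span.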

L1210 [2] = test: Antitumor activity against Leukemia L1210 cells in male BDF1 mice at the dose of 100 mg/kg/day x5 (i.p.) expressed as maximal increase in life-span; type: functional, Mus musculus; settings: route intraperitoneal
Summary of the method: (§2)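 L1210 leukemia cells (10^5) given ip to male BDF1 mice. Ip dosing started 24 h after inoculation and was given once daily for 5 days. Life-span increase was calculated as ILS (%) = (T/C-1) × 100. Optimal dose was the daily dose giving the maximum increase in life-span.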

[3] = […] required for antitumor activity against Ehrlich ascites carcinoma cells in […] mice.; type: functional, Mus musculus
[4] = Therapeutic index value for anti-Ehrlich activity.; settings: mouse; for selectivity ratio: read-out: TI
Summary of the method: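 Ehrlich ascites cells (10^6) were inoculated ip into 5 female ICR mice. Ip dosing began 24 h later and was given once daily for 5 days. Therapeutic ratio = MTD/MED. MED is the minimum dose giving 100% inhibition of tumor growth. MTD is the maximum dose giving 100% inhibition without mouse deaths.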

L1210 [5] = test: Antitumor activity against Leukemia L1210 cells in BDF1 mice at the dose of 400 mg/kg/day x 5 (ip), maximum increase in life-span; type: functional, Mus musculus
Summary of the method: (§3)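 Male BDF1 mice were inoculated ip with 10^5 L1210 leukemia cells. Drug was given ip once daily for 5 days, starting 24 h after inoculation. ILS (%) = (T/C-1) × 100. The recorded value is the ILS at the optimal dose, meaning the daily dose giving the maximum increase in life-span.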

L1210 [6] = test: Antitumor activity against Leukemia L1210 cells in male BDF1 mice at the dose of 50 mg/kg/day x5 (i.p.) expressed as maximal increase in life-span; type: functional, Mus musculus; settings: route intraperitoneal; summary of the method: as §2
L1210 [7] = test: Antitumor activity against Leukemia L1210 cells in male BDF1 mice at the dose of 230 mg/kg/day x1 (i.p.) expressed as maximal increase in life-span; type: functional, Mus musculus; settings: route intraperitoneal
Summary of the method: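 Male BDF1 mice (six or eight) received 10^5 L1210 cells ip. A single ip dose, in (mg/kg)/day × 1, was given 24 h after inoculation. ILS (%) = (T/C-1) × 100. The optimal dose was the dose giving the maximum increase in life-span.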

L1210 [8] = test: Antitumor activity against Leukemia L1210 cells in BDF1 mice at the dose of 50 mg/kg/day x5 (i.p.) expressed as maximal increase in life-span; type: functional, Mus musculus; settings: route intraperitoneal; summary of the method: as §2
L1210 [9] = test: Antitumor activity against Leukemia L1210 cells in BDF1 mice at the dose of 130 mg/kg/ day *5 (i.p.) expressed as maximal increase in life-span; type: functional, Mus musculus; settings: route intraperitoneal; in the assay text read “25 mg/kg/ day” for “130 mg/kg/ day”; summary of the method: as §2
L1210 [10] = test: Antitumor activity against Leukemia L1210 cells in male BDF1 mice at the dose of 200 mg/kg/day x5 (i.p.) expressed as maximal increase in life-span; type: functional, Mus musculus; settings: route intraperitoneal; summary of the method: as §2
L1210 [11] = test: Antitumor activity against Leukemia L1210 cells in male BDF1 mice at the dose of 200 mg/kg/day x5 (ip) expressed as maximal increase in life-span; type: functional, Mus musculus; summary of the method: as §2
L1210 [12] = test: Antitumor activity against Leukemia L1210 cells in BDF1 mice at the dose of 25 mg/kg/day x1 (i.p.) expressed as maximal increase in life-span; settings: route intraperitoneal
L1210 [13] = test: Antitumor activity against Leukemia L1210 cells in BDF1 mice at the dose of 6.25 mg/kg/day x5 (i.p.) expressed as maximal increase in life-span; type: functional, Mus musculus; settings: route intraperitoneal; summary of the method: as §2
[14] = Minimum effective dose required for antitumor activity against Ehrlich ascites carcinoma cells in female ICR mice.
[15] = Maximum tolerated dose required antitumor activity against Ehrlich ascites carcinoma cells in female ICR mice.
L1210 [16] = test: Antitumor activity against Leukemia L1210 cells in male BDF1 mice at the dose of 6.25 mg/kg/day x5 (i.p.) expressed as maximal increase in life-span; type: functional, Mus musculus; settings: route intraperitoneal; summary of the method: as §2
L1210 [17] = test: Antitumor activity against Leukemia L1210 cells in BDF1 mice at the dose of 6.25 mg/kg/day x 5 (ip), maximum increase in life-span; type: functional, Mus musculus; summary of the method: as §3
L1210 [18] = test: Antitumor activity against Leukemia L1210 cells in male BDF1 mice at the dose of 400 mg/kg/day x5 (i.p.) expressed as maximal increase in life-span; type: functional, Mus musculus; settings: route intraperitoneal; summary of the method: as §2
L1210 [19] = test: Antitumor activity against Leukemia L1210 cells in BDF1 mice at the dose of 50 mg/kg/day x 1 (i.p.), ILS30; settings: route intraperitoneal
L1210 [20] = test: Antitumor activity against Leukemia L1210 cells in male BDF1 mice at the dose of 25 mg/kg/day x5 (i.p.) expressed as maximal increase in life-span; type: functional, Mus musculus; settings: route intraperitoneal; summary of the method: as §3
[21] = Therapeutic index value for anti L1210 activity; Inactive; summary of the method: as §1

| Structure (SMILES) | selectivity ratio [1] | ILS30 (L1210 [2]) | MED [3] [mg kg-1 5day-1] | selectivity ratio [4] | also measured |
| --- | --- | --- | --- | --- | --- |
| CCOCCN(C(=O)N(CCCl)N=O)C1OC(CO)C(OC2OC(CO)C(O)C(O)C2O)C(O)C1O (stereo unspecified) | 37 | 2.7 | 3.12 | 64 | – |
| CC(=O)OCC1OC(N(CC(C)C)C(=O)N(CCCl)N=O)C(OC(C)=O)C(OC(C)=O)C1COCC1OC(COC(C)=O)C(OC(C)=O)C(OC(C)=O)C1OC(C)=O (stereo unspecified) | – | – | – | – | ILS max (L1210 [5]): 18% |
| CCCCCCN(C(=O)N(CCCl)N=O)C1OC(CO)C(OC2OC(CO)C(O)C(O)C2O)C(O)C1O (stereo unspecified) | 3.6 | – | – | 32 | ILS30 (L1210 [6]): 14 |
| CN(C(=O)N(CCCl)N=O)C1OC(CO)C(OC2OC(CO)C(O)C(O)C2O)C(O)C1O (stereo unspecified) | 11.4 | 8.8 | – | 32 | – |
| CC(C)CN(C(=O)N(CCCl)N=O)C1OC(CO)C(O)C(O)C1O (stereo unspecified) | 50 | – | – | – | TI [1]: 34.2; ILS30 (L1210 [7]): 2.6; ILS30 (L1210 [8]): 1; ILS30 (L1210 [9]): 0.73 |
| CCCCCN(C(=O)N(CCCl)N=O)C1OC(CO)C(OC2OC(CO)C(O)C(O)C2O)C(O)C1O (stereo unspecified) | 28.6 | 3.5 | 3.12 | 64 | – |
| CC(C)CN(C(=O)N(CCCl)N=O)C1OC(CO)C(OC2OC(CO)C(O)C(O)C2O)C(O)C1O (stereo in doubt; 37) | – | 1.2 | – | – | ILS30 (L1210 [7]): 7.3; TI [4]: 256 |
| C=CCCN(C(=O)N(CCCl)N=O)C1OC(CO)C(OC2OC(CO)C(O)C(O)C2O)C(O)C1O (stereo unspecified) | 64.5 | – | 1.56 | 128 | ILS30 (L1210 [10]): 3.1 |
| CC(C)N(C(=O)N(CCCl)N=O)C1OC(CO)C(OC2OC(CO)C(O)C(O)C2O)C(O)C1O (stereo unspecified) | 18.5 | 5.4 | – | 32 | – |
| CC(C)CN(C(=O)N(CCCl)N=O)C1OC(CO)C(OC2OC(CO)C(O)C(O)C2O)C(O)C1O (stereo in doubt; 63) | – | – | 100 | – | TI [1]: 1.3; ILS30 (L1210 [11]): 160; TI [4]: 2 |
| CCC(C)N(C(=O)N(CCCl)N=O)C1OC(CO)C(OC2OC(CO)C(O)C(O)C2O)C(O)C1O (stereo unspecified) | 66.7 | 1.5 | 1.56 | 128 | – |
| CCCN(C(=O)N(CCCl)N=O)C1OC(CO)C(OC2OC(CO)C(O)C(O)C2O)C(O)C1O (stereo unspecified) | 20.4 | 4.9 | – | 64 | – |
| O=NN(CCCl)C(=O)N(CC1CCCO1)C1OC(CO)C(OC2OC(CO)C(O)C(O)C2O)C(O)C1O (stereo unspecified) | 33.3 | – | 3.12 | 64 | ILS30 (L1210 [10]): 6 |
| O=NN(CCCl)C(=O)N[C@@H]1O[C@H](CO)[C@@H](O)[C@H](O)[C@H]1O | 7.8 | – | – | 32 | ILS30 (L1210 [12]): 1.1; ILS30 (L1210 [13]): 0.8; MED [14]: 0.39 mg kg-1 5day-1; MTD [15]: 12.5 mg kg-1 5day-1; ILS30 (L1210 [16]): 0.8; ILS max (L1210 [17]): >198.6% |
| CC(C)CN(C(=O)N(CCCl)N=O)C1OC(COC2OC(CO)C(O)C(O)C2O)C(O)C(O)C1O (stereo unspecified) | 1.1 | – | – | 1 | ILS30 (L1210 [18]): 350 |
| O=NN(CCCl)C(=O)N(CC1CC1)C1OC(CO)C(OC2OC(CO)C(O)C(O)C2O)C(O)C1O (stereo unspecified) | 28.6 | 3.5 | 1.56 | 64 | – |
| O=NN(CCCl)C(=O)N(CC1CCCCC1)C1OC(CO)C(OC2OC(CO)C(O)C(O)C2O)C(O)C1O (stereo unspecified) | 12.5 | 8 | 3.12 | 32 | – |
| CCCCN(C(=O)N(CCCl)N=O)C1OC(CO)C(OC2OC(CO)C(O)C(O)C2O)C(O)C1O (stereo unspecified) | 22.2 | 4.5 | 6.25 | 32 | – |
| O=NN(CCCl)C(=O)NC1CCCCC1 [LOMUSTINE] | 5.1 | – | – | 4 | ILS30 (L1210 [19]): 9.3 mg/kg; ILS30 (L1210 [20]): 4.9; MED [14]: 12.5 mg kg-1 5day-1; MTD [15]: 50 mg kg-1 5day-1 |
| O=NN(CCCl)C(=O)N(Cc1ccc(Cl)cc1)C1OC(CO)C(OC2OC(CO)C(O)C(O)C2O)C(O)C1O (stereo unspecified) | 10 | – | 1.56 | 128 | ILS30 (L1210 [10]): 20 |
| COCCN(C(=O)N(CCCl)N=O)C1OC(CO)C(OC2OC(CO)C(O)C(O)C2O)C(O)C1O (stereo unspecified) | 11.8 | – | 3.12 | 64 | ILS30 (L1210 [10]): 17 |
| CCCCCCCCCCCCCCCCN(C(=O)N(CCCl)N=O)C1OC(CO)C(OC2OC(CO)C(O)C(O)C2O)C(O)C1O (stereo unspecified) | – | – | – | 32 | TI [21]: Not Active |
| C=CCN(C(=O)N(CCCl)N=O)C1OC(CO)C(OC2OC(CO)C(O)C(O)C2O)C(O)C1O (stereo unspecified) | 50 | 2 | 1.56 | 64 | – |
| Cc1ncc(CNC(=O)N(CCCl)N=O)c(N)n1 [NIMUSTINE] | 9.3 | – | – | 8 | ILS30 (L1210 [20]): 2.9; MED [14]: 3.12 mg kg-1 5day-1; MTD [15]: 25 mg kg-1 5day-1 |
| C=C(C)CN(C(=O)N(CCCl)N=O)C1OC(CO)C(OC2OC(CO)C(O)C(O)C2O)C(O)C1O (stereo unspecified) | 62.5 | – | 1.56 | 128 | ILS30 (L1210 [10]): 3.2 |
| COCCCN(C(=O)N(CCCl)N=O)C1OC(CO)C(OC2OC(CO)C(O)C(O)C2O)C(O)C1O (stereo unspecified) | 26.7 | – | 3.12 | 64 | ILS30 (L1210 [10]): 7.5 |
